The term inhibition denotes the drop in the measured response relative to a control, in per cent.

Activity calls are given as the source filed them. The rule behind the calls is not given here.

For experiment [1], the system named is Lactuca sativa. Put plainly: Inhibition of hypocotyl elongation of lettuce seedlings at 100 mg/L after 4 days under 100 uE/m'2 light relative to control. It is filed as functional. The method in brief:
(§1)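 Lactuca sativa cv. Kingcisco seeds sown on filter paper wetted with deionized water, 1 day at 24 °C in continuous light (100 μE/m² s). Uniform seedlings (radicles 2 mm) moved to small dishes on filter paper with 1 mL deionized water containing test compound, kept 4 days at 24 °C in continuous light. Hypocotyl and root lengths measured; mean compared with untreated control; triplicate experiments.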

Experiment [2] has as its system Lactuca sativa. In words: Induction of root elongation in lettuce seedlings at 1 to 100 mg/L after 4 days under 100 uE/m'2 light. It counts as functional, organism-based. An outline of the steps: as §1
Experiment [3] has as its system Lactuca sativa. Put plainly: Induction of root elongation in lettuce seedlings at 100 mg/L after 4 days under 100 uE/m'2 light relative to control. It counts as functional. The method in brief:
as §1

Experiment [4] concerns Lactuca sativa. In words: Inhibition of hypocotyl elongation in lettuce seedlings at 1 to 100 mg/L after 4 days under 100 uE/m'2 light relative to control. It is filed as functional, organism-based. An outline of the steps: as §1
In experiment [5] the test system is Lactuca sativa. Put plainly: Inhibition of root elongation in lettuce seedlings at 1 to 100 mg/L after 4 days under 100 uE/m'2 light. It is filed as functional, organism-based. The method in brief: as §1
Experiment [6] relates to Lactuca sativa. Put plainly: Induction of hypocotyl elongation in lettuce seedlings at 1 mg/L after 4 days under 100 uE/m'2 light. It is filed as functional. An outline of the steps:
as §1

Experiment [7] relates to Lactuca sativa. Put plainly: Induction of hypocotyl elongation in lettuce seedlings at 10 mg/L after 4 days under 100 uE/m'2 light. It is filed as functional. An outline of the steps:
as §1

Experiment [8] concerns Lactuca sativa. Put plainly: Induction of hypocotyl elongation in lettuce seedlings at 100 mg/L after 4 days under 100 uE/m'2 light. It is filed as functional. The method in brief: as §1

Take `CC(C)C[C@H]1NC(=O)[C@H](Cc2c[nH]c3ccccc23)NC1=O`: in the experiment with Lactuca sativa [1], the outcome was inactive. In addition, the outcome with Lactuca sativa [2] was Active. The Activity in the experiment on Lactuca sativa [3] stood at 164%.

Regarding `CC[C@H](C)[C@H]1NC(=O)[C@H](Cc2c[nH]c3ccccc23)NC1=O`, the outcome in the experiment with Lactuca sativa [1] was inactive. Moreover, the result with Lactuca sativa [2] was Active. The Activity in the experiment with Lactuca sativa [3] was 167%.

In the case of `O=C(O)Cc1c[nH]c2ccccc12`, the result in the experiment with Lactuca sativa [4] and with Lactuca sativa [5] was Active.

Regarding `C=CC(C)(C)[C@@]12C[C@H]3C(=O)N[C@H](C(C)C)C(=O)N3[C@@H]1Nc1ccccc12` [BREVICOMPANINE], the inhibition at 100 µg/mL in the experiment with Lactuca sativa [1] (96 h) turned out to be 46%. Besides, the outcome in the experiment with Lactuca sativa [2] was Active. The molecule also gave an Activity in the experiment with Lactuca sativa [3] of 212%.

Regarding `C=C1C[C@]23C[C@@]1(O)CC[C@H]2[C@@]12C=C[C@H](O)[C@](C)(C(=O)O1)C2[C@@H]3C(=O)O` (stereo partly specified) [GIBBERELLINE], the Activity in the experiment with Lactuca sativa [6] came out at 433%; in the experiment on Lactuca sativa [7], 433%; with Lactuca sativa [8], 433%; in the experiment with Lactuca sativa [3], 164%. In the experiment on Lactuca sativa [2], the outcome was Active.

The record behind these values is ChEMBL document CHEMBL1158691, “Brevicompanine C, cyclo-(D-Ile-L-Trp), and cyclo-(D-Leu-L-Trp), plant growth regulators from Penicillium brevi-compactum” (2005).
